Shown are actives, neighbours in structure and some others; about 0.95% of the full set was active somewhere.
Furin inh: human furin inhibitors, primary screen, biochemical, fluorescence intensity; 220,000 tested, 0.061% active; AID 463115, 2010; purified furin, fluorogenic substrate cleavage; inhibition, % at 20 µM or 30 µM; in the data active = inhibition above about 25%
ABCB1 block: ABCB1 efflux pump inhibitors, primary screen, cell-based, multiplex, flow cytometry, ABCG2 counter-screen. ATP-dependent translocase ABCB1 (Homo sapiens), P08183. CCRF-Adr cells, JC-1 efflux. inhibition, % at 6.6 µM. 190,000 tested, 0.067% active. AID 1326, 2008; in the data active = inhibition above about 40%;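 note: 0% = vehicle and 100% = reference inhibitor; higher value means more JC-1 retained so stronger ABCB1 efflux block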
HSV augment: enhancers of HSV replication in host cells, fold increase, host cell viability | HSV replication augmentation in cells | maximum fold increase | 220,000 tested, 0.005% active; in the data active = maximum fold increase above about 1.5; inconclusive = no clear call, values can overlap the other calls; tested in PC3 cells
p47phox inh: p47phox/p22phox peptide binding inhibitors, primary screen, biochemical, uHTS, NADPH oxidase regulatory subunit. inhibition, % at 24.7 µM. 220,000 tested, 0.53% active. AID 1274, 2008. fluorescence polarization, 2 h;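 active = inhibition above about 30%, limit read from the data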;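 note: 0% = p47phox with labelled peptide and 100% = labelled peptide alone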
Target sequence (P14598 whole entry, looked up): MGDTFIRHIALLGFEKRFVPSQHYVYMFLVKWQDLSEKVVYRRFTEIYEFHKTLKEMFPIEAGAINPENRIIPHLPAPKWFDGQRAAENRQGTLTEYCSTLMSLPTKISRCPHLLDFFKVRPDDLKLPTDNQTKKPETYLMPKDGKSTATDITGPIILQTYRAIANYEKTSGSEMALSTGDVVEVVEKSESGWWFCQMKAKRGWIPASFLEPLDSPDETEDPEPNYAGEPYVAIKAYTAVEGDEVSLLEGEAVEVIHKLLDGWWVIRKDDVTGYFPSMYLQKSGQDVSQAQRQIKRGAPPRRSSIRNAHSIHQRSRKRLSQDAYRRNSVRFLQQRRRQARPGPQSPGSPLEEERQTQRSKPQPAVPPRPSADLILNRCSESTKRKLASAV
Arbovirus anti: antivirals against arbovirus infection, primary screen, cell-based, full library, 10K replicate subset | arbovirus infection cell-based antiviral screen | inhibition, % at 10 µM | 200,000 tested, 0.37% active | AID 1251, 2008; in the data active = inhibition above about 30%
ABCG2 inh: ABCG2 efflux pump inhibitors, primary screen, multiplex with ABCB1, IgMXP3 cells, flow cytometry | JC-1 efflux | inhibition, % at 6.6 µM | Broad substrate specificity ATP-binding cassette transporter ABCG2 (Homo sapiens), Q9UNQ0 | 190,000 tested, 0.1% active | AID 1325, 2008;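 active = inhibition above 80%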;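 note: 0% = DMSO and 100% = nicardipine control wells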
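Test system: IgMXP3 (ABCG2) plus far-red-tagged CCRF-Adr (ABCB1) cells. Reagent: JC-1 dye as substrate. Timing: 10 min exposure at 25 °C with rotation, no wash. Measured by: flow cytometric JC-1 green MFI at 530 nm. Read-out: percent efflux inhibition, scaled nicardipine 100% to DMSO 0%. Control set: nicardipine and DMSO wells.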
* = called active by the depositor; i = inactive; ? = inconclusive; · = no result shown; + = active, no number.

SMILES	Furin inh	ABCB1 block	HSV augment	p47phox inh	Arbovirus anti	ABCG2 inh
O=C(CSc1nc(C2CCCCC2)n(-c2ccccc2)n1)NCC(F)(F)F	-17	1	i	41*	-7	23
Cc1ccc(C)c(NC(=O)CSc2nnc(-c3ccncc3)n2N)c1	-12	0	i	34*	4	1
COc1ccccc1C(=O)NC(C)C(c1cccs1)N1CCOCC1 (stereo not drawn)	31*	0	i	5	5	8
Oc1[nH]c(=S)sc1C=C1N=c2ccccc2=N1	-1	·	i	-35	·	·
Cc1ccc(C(NC(=O)N2CCOCC2)=C(Cl)Cl)cc1F	-26	0	i	42*	-28	0
Nc1nc(-c2ccccc2)c(-c2ccccc2)s1	-23	0	i	2	0	0
COc1ccc2nc(C)cc(SCC(=O)N/N=C/c3ccccc3)c2c1	11	·	i	20	4	10
Cc1cc(N2CCN(C)CC2)nc2ccc(NC(=S)N3CCCCC3)cc12	-21	0	i	-8	-3	2
O=C1CN(CC(=O)Nc2cccc(Cl)c2Cl)c2ccccc2N1	-15	0	i	37*	-8	0
Cc1ccc(Cl)cc1NC1=NC(=S)N(C(C)C)C12CCCCC2	-20	1	i	-1	-1	2
COC(=O)c1ccc(Cn2nc(C)c(Cl)c2C)o1	29*	0	i	-22	7	-1
CCCN(CCC)C(=O)CSc1nc2c(sc(=S)n2-c2ccc(OCC)cc2)c(=O)[nH]1	-15	-1	i	-15	42*	-5
C#CCOCCOCCOCCNc1nc(N2CCN(C(=O)[C@H](Cc3ccc(O)cc3)n3cc([C@@H](N)C(C)CC)nn3)CC2)nc(N2CCN(C(=O)[C@H](Cc3cc4ccccc4[nH]3)n3cc([C@@H](N)Cc4ccc(O)cc4)nn3)CC2)n1 (stereo partly drawn)	4	·	·	33*	·	·
COCCN1Cc2cccc(C(=O)Nc3cc(C)cc(C)c3)c2C1=O	-22	26	i	4	6	82*
Cc1ccc(C)c(S(=O)(=O)Nc2ccccc2C(=O)Nc2ccc(S(=O)(=O)Nc3ncccn3)cc2)c1	-11	-1	i	-13	4	-1
Cc1ccc(OCc2csc(N)n2)cc1	-20	1	i	0	-3	5
O=C(c1coc(=O)c(Br)c1)N1CCCc2ccccc21	-31	-1	i	·	32*	-7
COc1ccc(-c2csc(NC(=O)C3=NN(c4ccccc4)C(=O)CC3)n2)cc1	-6	0	i	-26	31*	2
O=C(CSCc1ccc(Cl)cc1)Nc1cccc(C(=O)Nc2ccccc2C(=O)O)c1	-8	-1	i	-7	36*	-2
O=C(CSc1nnc(C2COc3ccccc3O2)o1)Nc1nccs1 (stereo not drawn)	-28	0	i	37*	3	1
Cc1c(NC(=O)c2ccc(Cl)c(S(=O)(=O)N3CCOCC3)c2)c(=O)n(-c2ccccc2)n1C	30*	0	i	-5	-1	0
Cc1ccccc1OCCn1cnc2c(N)ncnc21	-16	0	i	41*	-27	1
Cc1cccc2sc(NC(=O)C3=NN(c4ccccc4)C(=O)CC3)nc12	-19	1	i	-11	3	11
CN(/N=C/c1ccc(O)cc1O)c1ncc(C(F)(F)F)cc1Cl	8	·	i	2	·	·
CCN(c1ccccc1)S(=O)(=O)c1ccc(OC)c(NC(=O)Cn2cnc3c2c(=O)n(C)c(=O)n3C)c1	-15	0	i	-4	-7	0
COc1cccc2cc(C(C)=O)c(=O)oc12	-29	0	i	-8	12	1
CCc1ccc2nc(N3C(=O)C(O)=C(C(=O)c4ccco4)C3c3cccs3)sc2c1 (stereo not drawn)	-13	0	i	-64	13	1
CN(C)C(=O)c1nc2ccc(Cl)cn2c1CNCc1ccccc1OC(F)(F)F	-14	1	i	-1	-3	5
O=C(O)c1ccc2[nH]c3c(c2c1)CSCC3	0	-1	i	-14	31*	-4

Screens: PubChem BioAssay, several laboratories
